Data from paper PMC6764274 (Chemical Science, 2019).
Read-outs that look alike come from different tables or passages of the source.

Legend:
[1] = system: HMLER-shEcad mammospheres; conditions: cited from earlier work
[2] = system: HMLER-shEcad cells; assay: MTT cytotoxicity assay, breast CSC-enriched cells; assay type: cell-based; conditions: read-out: HMLER-shEcad IC50/nM
[3] = system: HMLER cells; assay: MTT cytotoxicity assay, bulk breast cancer cells; assay type: cell-based; conditions: read-out: HMLER IC50/nM
[4] = system: HMLER-shEcad mammospheres; assay: Mammosphere formation inhibition; assay type: cell-based; conditions: IC20 value for 5 days
In short: (§1)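 HMLER-shEcad or MCF10A cells were grown as mammospheres/spheroids with test compound at its IC20 for 5 days. Spheres were assessed by inverted microscope with bright-field imaging (×20), and formation was quantified against untreated cells. SD, Student t-test.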

[5] = system: MCF10A spheroids; assay: Non-tumorigenic spheroid formation inhibition; assay type: cell-based; conditions: IC20 value for 5 days
In short: as §1

[6] = system: HMLER-shEcad cells; conditions: read-out: HMLER-shEcad IC50/nM; 72 h incubation; cited from earlier work
[7] = system: MCF10A spheroids; assay: Non-tumorigenic spheroid viability; assay type: cell-based; conditions: Homo sapiens, MCF-10A, read-out: IC50, MCF10A spheroid viability
[8] = 72 h incubation, mean of three independent experiments ± SD

## O=C(O)Cc1ccccc1Nc1c(Cl)cccc1Cl [Diclofenac]
[1]
  effect on number or size of HMLER-shEcad mammospheres formed: does not significantly affect

## [Cl][Mn][Cl] [MnCl2·4H2O]
[2]; [8]
  IC50: 7760 ± 318 nM

## Cc1cnc2c(ccc3c(C)c(C)cnc32)c1C.[Cl][Mn][Cl] [Mn(3,4,7,8-tetramethyl-1,10-phenanthroline)Cl2]
[2]; [8]
  IC50: 170 ± 14 nM
[3]; [8]
  IC50: 163 ± 21 nM

## CC[C@@H](C(=O)[C@@H](C)[C@@H](O)[C@H](C)[C@@H]1O[C@@H]([C@@H](CC)C(=O)O)CC[C@@H]1C)[C@H]1O[C@]2(C=C[C@@H](O)[C@]3(CC[C@@](C)([C@H]4CC[C@](O)(CC)[C@H](C)O4)O3)O2)[C@H](C)C[C@@H]1C [Salinomycin]
[4]
  decrease in number of HMLER-shEcad mammospheres formed compared to the untreated control: 53%
[5]
  decrease in number of MCF10A spheroids formed: 40%
[6]
  IC50: 4200 ± 400 nM
[7]
  IC50: 14900 ± 500 nM

## Cc1cnc2c(ccc3c(C)c(C)cnc32)c1C [3,4,7,8-Tetramethyl-1,10-phenanthroline]
[2]; 72 h
  IC50: 720 ± 84 nM
[3]; 72 h
  IC50: 785 ± 10 nM

## N.N.[Cl][Pt][Cl] [Cisplatin]
[2]; [8]
  IC50: 5640 ± 304 nM
[3]; [8]
  IC50: 2565 ± 21 nM
